From paper PMC3076219 (European journal of immunology, 2009)

Experiments:
[1] = tested on: CXCR2; assay: CXCR2 surface expression on neutrophils, flow cytometry; type: cell-based, human
[2] = tested on: P2X7; assay: P2X7 surface expression on neutrophils, flow cytometry; type: cell-based, human; conditions: LL-37 treated neutrophils, 3h; Fig. 2D
In short: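 Human blood neutrophils were isolated by dextran sedimentation and Ficoll (>95% CD16+) and held at 5×10^6/mL in RPMI 1640 with 1% FBS. They were treated 3h with a dose series (test peptide 1–10 µM; chemokines 1, 5, 10, 50 nM) or with 5 µM for 0.5–3h. Cells were blocked in 10% human serum and stained with anti-CXCR1-APC/anti-CXCR2-FITC or anti-P2X7-FITC, plus anti-CD16. Read-out was flow cytometry GMFI.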

[3] = tested on: neutrophils; assay: Calcium mobilization of neutrophils; type: cell-based, human
[4] = tested on: neutrophils; assay: Cross-desensitization of calcium mobilization of neutrophils; type: cell-based, human
[5] = tested on: monocytes; assay: Calcium mobilization in monocytes; type: cell-based, human
In short: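 Peripheral blood monocytes (kit-isolated from PBMC, CD14-checked) or THP-1 cells at 10^7/mL were loaded with 5 µM Indo-1-AM for 7 min at 37 °C, then held 10 min at RT and washed in cold PBS. Cells were run at 2×10^6/mL in KRP (PBS, 1.5 mM CaCl2, 1.5 mM MgSO4). After baseline they got a first stimulus, then a second. Flow cytometry used 351 nm excitation and the 405:485 nm ratio, gating live cells. Three independent experiments.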

[6] = tested on: CXCR2; assay: Confocal analysis of CXCR2 internalization in neutrophils; type: cell-based, human; conditions: LL-37 5 µM or CXCL8 50 nM, 1 h, 37°C; Fig. 8
In short: (§1)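 Neutrophils came from citrated donor blood by dextran sedimentation and Ficoll gradient. […] Cells were fixed in 2% paraformaldehyde, permeabilised with saponin and blocked with human serum. Anti-CXCR1 or anti-CXCR2 mAb (4°C), then Alexa 488 anti-mouse IgG, DAPI mount, confocal imaging; three independent experiments.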

[7] = tested on: CXCR1; assay: Confocal analysis of CXCR1 internalization in neutrophils; type: cell-based, human; conditions: LL-37 5 µM or CXCL8 50 nM, 1 h, 37°C; Fig. 8
In short: as §1

[8] = tested on: neutrophils; conditions: cited from earlier work
[9] = tested on: P2X7; conditions: LL-37; ref [14]; cited from earlier work
[10] = tested on: mast cells; conditions: ref [3], [9], [10]; cited from earlier work

## LL-37: ~4.5 kD active α-helical peptide, C-terminal domain of human cathelicidin hCAP18
[1]; LL-37 5 µM, at 3h, p<0.001, Fig. 1B, four independent experiments
  down-regulation of CXCR2 in time course compared to untreated controls: 50%
[1]; LL-37 10 µM, 3h
  CXCR2 surface expression at 10 µM: a further reduction was observed at 10 µM
[2]
  P2X7 surface expression: up-regulate the expression of P2X7
[3]; LL-37 1 µM, 2.5 µM, 5 µM, 10 µM, Indo-1, Fig. 3A
  [Ca2+]i pattern, dose response: a rapid rise followed by a slightly declining plateau region
[3]; LL-37, 600s recording time, Fig. 3A
  [Ca2+]i duration: sustained calcium mobilization over the 600s recording time
[3]; LL-37, Fig 3A
  return of Ca2+ response to baseline, neutrophils: returns to baseline for THP-1 cells, but not for neutrophils and monocytes
[3]; PBS without calcium and magnesium, LL-37 5 µM, WKYMVm 5 µM, ATP 5 µM, Fig. 3C
  calcium flux response in the absence of extracellular Ca2+: only the WKYMVm peptide is capable of generating a calcium flux response
[4]; LL-37 first, then ATP, Supporting information Fig. 3A-B
  cross-desensitization of ATP response by LL-37: unable to block calcium mobilization stimulated by LL-37 in neutrophils, and vice versa
[4]; data not shown
  cross-desensitization of response to fMLF by LL-37, CXCL7, CXCL1: do not cross-sensitize fMLF stimulation
[5]; LL-37, Fig. 7D
  return of Ca2+ response to baseline, monocytes: returns to baseline for THP-1 cells, but not for neutrophils and monocytes
[5]; LL-37 first, then ATP, Fig. 7D
  cross-block of ATP stimulated calcium mobilization in monocytes: neither ATP nor WKYMVm cross-block LL-37 stimulated calcium mobilization and vice versa
[5]; LL-37 first, then WKYMVm, Fig. 7D
  cross-block of WKYMVm stimulated calcium mobilization in monocytes: neither ATP nor WKYMVm cross-block LL-37 stimulated calcium mobilization and vice versa
[5]; LL-37 stimulated
  calcium mobilization in monocytes: stimulates calcium mobilization
[6]
  CXCR2 translocation (internalization): translocation of CXCR2 but not CXCR1 to the cytoplasmic granules
[7]
  CXCR1 translocation (internalization): translocation of CXCR2 but not CXCR1 to the cytoplasmic granules
[8]; ref [3], [9], [10]
  migration of neutrophils: migration of human peripheral monocytes, neutrophils
[8]; ref [9]
  neutrophil migration (literature): induces neutrophil migration
[9]
  IL-1β processing and release from monocytes: induce IL-1β processing and release from monocytes
[10]
  migration of mast cells: migration of human peripheral monocytes, neutrophils, CD4+ T cells, and mast cells
